From PubChem BioAssay
JMJD2C inh – inhibitors of human GASC-1 (JMJD2C) demethylase | AID 2099 | 330,000 compounds, 0.069% hits | inhibition, % at 2.35 µM | GST-JMJD2C(1-420) H3K9me3 demethylation, DELFIA europium | Q9H3R0;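 active means more than half of a compound's replicate wells show inhibition beyond 50%, single wells judged on their own value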;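 further: signal counts dimethyl H3K9 product captured on neutravidin plate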
Target sequence (Q9H3R0 1-420 limits assumed): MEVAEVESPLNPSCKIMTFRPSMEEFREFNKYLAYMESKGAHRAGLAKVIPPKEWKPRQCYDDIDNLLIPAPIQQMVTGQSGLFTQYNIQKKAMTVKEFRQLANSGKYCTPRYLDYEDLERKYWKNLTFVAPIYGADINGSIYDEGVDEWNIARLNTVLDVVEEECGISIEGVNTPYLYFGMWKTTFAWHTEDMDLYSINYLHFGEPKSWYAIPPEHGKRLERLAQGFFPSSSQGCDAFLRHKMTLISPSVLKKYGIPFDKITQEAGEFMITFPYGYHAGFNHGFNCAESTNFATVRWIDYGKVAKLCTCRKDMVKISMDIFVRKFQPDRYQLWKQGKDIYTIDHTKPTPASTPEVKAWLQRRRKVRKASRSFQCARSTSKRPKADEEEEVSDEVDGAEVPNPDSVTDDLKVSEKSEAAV
PRMT1 inh – PRMT1 (human) inhibition, primary screen; 370,000 compounds, 1.3% hits; AID 652257; recombinant PRMT1, activity-based probe fluorescence polarization; Q99873; inhibition, % at 2.79 µM;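 active means inhibition above about 21% made by adding two undisclosed values, limit read from the data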
HTRA1 inh – HTRA1 (human) protease inhibition | Q92743 | recombinant HTRA1, FP-rhodamine activity-based probe, fluorescence polarization | inhibition, % at 5.96 µM | 340,000 compounds, 0.5% hits; in the data active means inhibition above about 36%
SIAE inh – blocks human sialic acid acetylesterase | SIAE FP-Rh probe binding, fluorescence polarization | AID 1053197 | 370,000 compounds, 0.69% hits | inhibition, % at 9.66 µM | Q9HAT2;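 active means inhibition above a cutoff: mean of compounds within the control limits plus 3 SD of those, cut at about 17% in these data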
ABHD4 inh – inhibitors of mouse ABHD4; inhibition, % at 8.92 µM; Q8VD66; AID 720543; purified mABHD4, FP-Rh probe fluorescence polarization; 370,000 compounds, 0.54% hits;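 active means inhibition exceeding the mean over every tested compound plus 3 SD, cut at about 30% in these data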
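Assay system: mABHD4 protein; medium: HEPES pH 7.0, NaCl, Pluronic buffer; dosing: 8.92 µM, single dose; schedule: 45 min + 60 min at 25 °C; signal: FP readout, ex 525 nm / em 598 nm; read-out: normalized percent inhibition of probe labeling; repeats: single replicate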
PRMT1 confirm – PRMT1 (human) inhibition, FP confirmation; shares compounds with PRMT1 inh; recombinant His-PRMT1, activity-based probe fluorescence polarization; inhibition, % at 2.79 µM; 3,300 compounds, 42% hits; AID 687036;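 active means mean inhibition across replicates above the hit cutoff derived for the earlier primary screen, cut at about 22% in these data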
Each line names hits and unclear results; the compound was inactive in the other large screens (follow-up assays come after a bar, where shown). Most compounds without a hit are left out; they make up all but 2.4% or so of the library.

CN(C(=O)[C@@H](C1CC1)[C@@H](O)c1ccc(Cl)cc1)c1ccccc1	none (no result: JMJD2C inh, HTRA1 inh)
COc1ccc(S[C@]2(C(=O)N3CCOCC3)CC(=O)N(c3ccc(OC)cc3)[C@@H]2c2ccc(OC)cc2)cc1	none (no result: JMJD2C inh, HTRA1 inh)
O=C(NC1CCCCN(Cc2cccc(Cl)c2)C1=O)c1ccc(Cl)cc1Cl (stereo unspecified)	none (no result: JMJD2C inh, HTRA1 inh)
O[C@H]1C[C@H](c2ccccc2)N(Cc2cccs2)C[C@@H]1n1cc(-c2ccc(F)cc2)nn1	none (no result: JMJD2C inh)
Cc1cc(Br)cn2c(Cc3ccsc3)c(-c3ccco3)nc12	PRMT1 inh 27 (no result: JMJD2C inh, HTRA1 inh) | PRMT1 confirm inactive
CCOC(=O)C1=C(C)N=c2s/c(=C\c3ccc(OCC(=O)O)cc3)c(=O)n2C1c1ccccc1 (stereo unspecified)	PRMT1 inh 34 | PRMT1 confirm inactive
Cc1cc(N/N=C/c2ccc(O)cc2O)nc(N2CCOCC2)n1	none
CC(=O)c1cccc(OCc2cc(C(=O)N(C)Cc3ccc(C)o3)no2)c1	PRMT1 inh 32 | PRMT1 confirm 47
Cc1cc(C)c(-c2csc(NC(=O)C3=COCCO3)n2)c(C)c1	none
COc1ccc(-c2c(C(=O)c3ccccc3)[nH]c(N)c2C(=O)NC2CC2)cc1OC	none (no result: JMJD2C inh, HTRA1 inh)
C/C(=N\Nc1nc2ccccc2s1)c1ccc2c(c1)OCO2	none
COc1cc(/C=C/c2sc3ccccc3[n+]2CCCS(=O)(=O)[O-])ccc1O	none
Cc1ccc(-c2n[nH]c(=S)n2/N=C/C=C\c2ccccc2[N+](=O)[O-])cc1	PRMT1 inh 30 | PRMT1 confirm inactive
COc1ccc(C/C(N)=N/OC(=O)c2cccc([N+](=O)[O-])c2)cc1	PRMT1 inh 45 | PRMT1 confirm inactive
COC(=O)CC1C(=O)NCCN1C(=O)CSc1nc2ccccc2s1 (stereo unspecified)	PRMT1 inh 36.4 | PRMT1 confirm 36.9
Cc1ccc(Cl)cc1NC(=O)CSC(N)=O	PRMT1 inh 41 | PRMT1 confirm 99
CCn1c(=O)n(CC(=O)N2CCN(C(C)=O)CC2)c(=O)c2ccccc21	none (no result: JMJD2C inh, HTRA1 inh)
Fc1ccc(Nc2cncc(-c3ccsc3)c2)cc1Cl	PRMT1 inh 25 (no result: JMJD2C inh, HTRA1 inh) | PRMT1 confirm inactive
O=C(Cn1cc(COC(=O)c2c3ccccc3cc3ccccc23)nn1)c1ccc(O)cc1	none (no result: JMJD2C inh, HTRA1 inh)
COc1ccc(N2C(=O)C3CC(C)=C(C)CC3C2=O)c(OC)c1 (stereo unspecified)	none
O=[N+]([O-])c1cccc(N=Cc2ccccc2)c1	none (no result: JMJD2C inh)
COc1ccc(OC)c(-n2c(=S)[nH]c3c(sc(=S)n3-c3ccccc3)c2=O)c1	PRMT1 inh 65.4 | PRMT1 confirm inactive
Cc1ccc(CS(=O)(=O)c2ncc(Cl)c(C(=O)Nc3ccc(OC(F)F)cc3)n2)cc1	PRMT1 inh 29 | PRMT1 confirm 21
O=C(CN1C(=O)c2ccccc2C1=O)NC(Cc1ccccc1)C(=O)O (stereo unspecified)	none (no result: JMJD2C inh)
O=C(COc1cccc(Cl)c1)N/N=C\c1cc2ccccc2nc1Cl	none
S=c1cnc2ccccc2[nH]1	PRMT1 inh 40 | PRMT1 confirm inactive
COCC(=O)Nc1cc(Cl)ccc1C	none
Nc1cccc([N+](=O)[O-])c1	none
N#Cc1c(N(CCO)CCO)nc(N)c2c(N)nc3c(c12)CC(=O)N3CC1CCCO1 (stereo unspecified)	PRMT1 inh 30 | PRMT1 confirm inactive
CC(=O)Nc1ccc(NC(=O)c2nc(S(=O)(=O)Cc3ccccc3)ncc2Cl)cc1	PRMT1 inh 30 | PRMT1 confirm 23
CC1(C)c2ccccc2N2CC(=O)N(CC(N)=O)C21C (stereo unspecified)	PRMT1 inh 56 | PRMT1 confirm inactive
Cc1ccc(S(=O)(=O)N2c3ccccc3C[C@H]2CC=C(c2ccccc2)c2ccccc2)cc1	none (no result: JMJD2C inh, HTRA1 inh)
Cc1nn(C)cc1NC(=O)C[C@H]1CC[C@H]2[C@@H](COc3ccc(NC(=O)Nc4ccccc4)cc3C(=O)N2C)O1	none (no result: JMJD2C inh, HTRA1 inh)
C[C@@H]1CCN(C2CC2)S(=O)(=O)c2ccc(N3CC[C@@H](N(C)C)C3)cc2O1	none (no result: JMJD2C inh, HTRA1 inh)
S=C1NC2=C(CCC/C2=C\c2ccccc2)C(c2ccccc2)N1 (stereo unspecified)	PRMT1 inh 43 | PRMT1 confirm 32
CCOC(=O)C1=C(C)N=c2sc(=Cc3ccc(OCC(=O)O)cc3)c(=O)n2C1c1ccc(SC)cc1 (stereo unspecified)	PRMT1 inh 30 (no result: JMJD2C inh, HTRA1 inh) | PRMT1 confirm inactive
CCOC(=O)/C(=C\c1ccccc1)C(=O)CCN1CCOCC1	none (no result: JMJD2C inh)
